Assays:
[1] = melting temperature; fluorescence melt of hairpins on a sequencing array, two-state fit, raised by 9.35 °C to match UV melts; conditions: sodium 0.088 M
In short: (§1)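 In 50 mM Na-HEPES pH 8.0 containing 25 mM NaCl, hairpins from the library on a sequenced MiSeq flow cell were imaged for Cy3 fluorescence at 2.5 °C steps up to 60 °C, with Cy3 and quencher oligos annealed. After normalisation to pre-quench Cy3 and to control constructs, two-state fits with bootstrapping gave melting temperature and folding enthalpy. Four replicates were combined by inverse-variance weighting, and fitted temperatures were shifted up by 9.35 °C to match UV melts.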

[2] = folding enthalpy; higher = less favourable; fluorescence melt of hairpins on a sequencing array, two-state fit; conditions: sodium 0.088 M
In short: as §1

Row | Sequence | Tm [1] | folding enthalpy [2]
1 | GACATTGGAAACAGTGTC ((((.((....)).)))) | 42.6 °C | -33.1 kcal/mol
2 | GACCAAGGAAACTTGATC ((.((((....)))).)) | 28.8 °C | -16.8 kcal/mol
3 | GACCACCCGAAAGGGGTC (((..(((....)))))) | 46.5 °C | -13.1 kcal/mol
4 | GACCACGAAAGTGCAGTC ((((((....)))..))) | 36.6 °C | -17.5 kcal/mol
5 | GACCACGGAAACGCGGTC ((((.((....)).)))) | 53.2 °C | -49 kcal/mol
6 | GACCACGGAAACGTGGCC (.(((((....))))).) | 49.9 °C | -13.3 kcal/mol
7 | GACCAGAAATGGTC (((((....))))) | 51.2 °C | -33.2 kcal/mol
8 | GACCAGCGAAAGCTAGTC (((.(((....))).))) | 44.8 °C | -23.1 kcal/mol
9 | GACCAGGGAAACCTGACC (..((((....))))..) | 30.1 °C | -10 kcal/mol
10 | GACCCAGAAATGGGTC ((((((....)))))) | 64 °C | -35.3 kcal/mol
11 | GACCCAGGAAACTGAGTC (((.(((....))).))) | 37.9 °C | -30 kcal/mol
12 | GACCCAGGAAACTGGATC ((.((((....)))).)) | 38.8 °C | -17.9 kcal/mol
13 | GACCCCACGAAAGTGGTC (((..(((....)))))) | 28.9 °C | -8.51 kcal/mol
14 | GACCCCCCGAAAGGGGTC (((..(((....)))))) | 57.2 °C | -15.2 kcal/mol
15 | GACCCCCGAAAGGGCGTC (((.(((....))).))) | 55.4 °C | -25.1 kcal/mol
16 | GACCCCGAAAGGGATGTC ((((((....)))..))) | 41.2 °C | -15.6 kcal/mol
17 | GACCCCGAAAGGGCAGTC ((((((....)))..))) | 35.4 °C | -14 kcal/mol
18 | GACCCCGAAAGGGCCGTC ((((((....)))..))) | 35.7 °C | -14 kcal/mol
19 | GACCCCGAAAGGGCTGTC ((((((....)))..))) | 40.9 °C | -14.6 kcal/mol

Row | Sequence | Tm [1] | folding enthalpy [2]
20 | GACCCCGAAAGGGTGGTC ((((((....)))..))) | 49.4 °C | -16.5 kcal/mol
21 | GACCCCGAAAGGGTTGTC ((((((....)))..))) | 43.4 °C | -14.4 kcal/mol
22 | GACCCGGGAAACCGAGTC (((.(((....))).))) | 45.3 °C | -32.8 kcal/mol
23 | GACCCGGGAAACCGGGCC (.(((((....))))).) | 53.3 °C | -12.6 kcal/mol
24 | GACCGACGAAAGTCAGTC (((.(((....))).))) | 47.9 °C | -23.5 kcal/mol
25 | GACCGACGAAAGTCTGTC (((.(((....))).))) | 48.7 °C | -31.1 kcal/mol
26 | GACCGAGGAAACCCGGTC (((((.(....).))))) | 53.2 °C | -36.4 kcal/mol
27 | GACCGCACGAAAGTGGTC (((..(((....)))))) | 47 °C | -21.1 kcal/mol
28 | GACCGCCCGAAAGGGGTC (((..(((....)))))) | 42.3 °C | -15.4 kcal/mol
29 | GACCGCCGAAAGGCCGTC (((.(((....))).))) | 50.7 °C | -18.8 kcal/mol
30 | GACCGCGAAAGCGACGTC ((((((....)))..))) | 45.8 °C | -13.2 kcal/mol
31 | GACCGCGAAAGCGGAGTC ((((((....)))..))) | 40.6 °C | -7.63 kcal/mol
32 | GACCGCGAAAGCGGGTC ((((((....))).))) | 68.8 °C | -11.9 kcal/mol
33 | GACCGCGAAAGCGGTGTC ((((((....)))..))) | 63.8 °C | -8.7 kcal/mol
34 | GACCGCGAAAGCGTTGTC ((((((....)))..))) | 40.1 °C | -13.2 kcal/mol
35 | GACCGCGGAAACGCAGTC (((.(((....))).))) | 48.9 °C | -24.6 kcal/mol
36 | GACCGGAAACGGTC (((((....))))) | 67.5 °C | -28.3 kcal/mol
37 | GACCGGCCGAAAGGCGTC (((..(((....)))))) | 38.4 °C | -12.5 kcal/mol
38 | GACCGTGGAAACACAGTC (((.(((....))).))) | 40.5 °C | -23.8 kcal/mol

Reference: the array DNA melting data of Ke et al. (doi:10.1101/2024.01.08.574731)
